Source: ChEMBL document CHEMBL4393678, “Novel Tetrahydroquinazolinamines as Selective Histamine 3 Receptor Antagonists for the Treatment of Obesity” (J Med Chem, 2019)
The source made the active and inactive calls. No cut-off for these calls is given here.

Assays:
[1] = target: D(3) dopamine receptor (Homo sapiens) (UniProt P35462); assay: Antagonist activity at D3 receptor (unknown origin)
[2] = target: T1, Muscarinic acetylcholine receptor M5 (Homo sapiens) (UniProt P08912); assay: Antagonist activity at M5R (unknown origin) expressed in HEK293 cells harboring luc2P/NFAT-RE plasmid at 10 uM after 6 to 8 hrs by luciferase reporter gene assay; format: cell-based
T1 sequence (whole entry): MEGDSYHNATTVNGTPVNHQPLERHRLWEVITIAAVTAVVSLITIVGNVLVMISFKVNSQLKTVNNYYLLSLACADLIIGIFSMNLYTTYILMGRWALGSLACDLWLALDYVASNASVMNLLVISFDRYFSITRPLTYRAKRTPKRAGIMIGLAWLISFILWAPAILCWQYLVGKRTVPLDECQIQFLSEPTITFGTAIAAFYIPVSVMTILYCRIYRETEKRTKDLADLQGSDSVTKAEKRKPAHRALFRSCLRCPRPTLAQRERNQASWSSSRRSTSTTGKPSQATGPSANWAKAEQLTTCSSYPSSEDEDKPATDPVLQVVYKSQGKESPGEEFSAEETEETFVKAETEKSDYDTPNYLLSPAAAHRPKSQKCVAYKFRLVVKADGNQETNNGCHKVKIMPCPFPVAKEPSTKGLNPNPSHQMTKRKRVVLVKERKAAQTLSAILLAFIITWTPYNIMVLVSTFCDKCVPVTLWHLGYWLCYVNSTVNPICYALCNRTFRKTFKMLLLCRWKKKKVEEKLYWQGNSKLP
How it was run: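 NFAT-RE luciferase assay in HEK293T cells transiently co-transfected with luc2P/NFAT-RE plasmid and receptor plasmid. Cells plated in DMEM and incubated overnight at 37 °C, 5% CO₂. Compounds and reference ligands applied for 6-8 h. Luciferase read after adding Bright-Glo substrate (1 mg/ml final).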

[3] = Half life in C57BL/6J mouse brain at 20 mg/kg, po by LC-MS/MS analysis; format: ADME, organism-based
How it was run: (§1)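 Male C57BL/6J mice (6-8 weeks, 20 ± 5 g) fasted overnight (12-16 h) got a single 20 mg/kg oral dose as 2.5 mg/mL suspension in 1% w/v gum acacia; n=5 per time point. Serum and brain (PBS homogenate 1:6 w/v) sampled up to 24 h. Parent and demethylated metabolite quantified by LC-MS/MS after liquid-liquid extraction (C18, MRM, phenacetin internal standard; linear 0.25-200 ng/mL). Two-compartment open model fit.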

[4] = Cmax in C57BL/6J mouse serum assessed as 4-(2-Amino-8-methyl-5,6,7,8-tetrahydroquinazolin-4-yl)phenol level at 20 mg/kg, po by LC-MS/MS analysis; format: ADME, organism-based; parameters: dose 20 mg/kg, route oral; conditions: in vivo; how it was run: as §1
[5] = fCmax in C57BL/6J mouse brain by equilibrium dialysis method; format: ADME, tissue-based
How it was run: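 Unbound brain level derived from brain concentration after 20 mg/kg oral dose, multiplied by unbound fraction from brain-homogenate equilibrium dialysis; given at Cmax and at 4 h.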

Mus musculus [6] = assay: Anorexic effect in 12 hrs fasted db/db-induced obese C57BL/6J mouse model assessed as reduction in cumulative food intake at 20 mg/kg, po pretreated for 30 mins followed by food addition measured after 4 hrs relative to control; format: functional; parameters: scale not given: the % may be the effect or the level left
How it was run: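 Mice starved 12 h (8:00 am to 8:00 pm) with water available, then housed singly. Compound given orally in 5% gum acacia in normal saline; vehicle group received the same. Cumulative food intake measured over 4 h of the night phase (9:00 pm to 1:00 am), starting 30 min after dosing. Antagonism arms: imitet 5 mg/kg i.p. 30 min before compound, or α-methyl-DL-histidine 20 mg/kg i.p. 2 h before.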

Mus musculus [7] = assay: Anti-obesity activity in high fat diet-induced obese C57BL/6J mouse model assessed as change in body weight at 10 mg/kg, po measured after 6 weeks (reference value: 3.86 +/- 0.99 g); format: functional
How it was run: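 Male C57BL/6J mice (6–8 weeks, 22–25 g) on high-fat diet, with a normal-chow group included. Daily chronic oral dosing against vehicle for six weeks. Percent body weight change followed over the treatment days, and net body weight change taken at six weeks. n=5-6 per group. Two-way ANOVA, or one-way ANOVA with Newman-Keuls test.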

Mus musculus [8] = assay: Anti-obesity activity in 16 hrs fasted db/db-induced obese C57BL/6J mouse model assessed as change in blood total cholesterol level at 20 mg/kg, po measured after 6 weeks; format: functional, organism-based
Mus musculus [9] = assay: Anti-obesity activity in 16 hrs fasted db/db-induced obese C57BL/6J mouse model assessed as change in blood TG level at 20 mg/kg, po measured after 6 weeks; format: functional, organism-based
Mus musculus [10] = assay: Anti-obesity activity in high fat diet-induced obese C57BL/6J mouse model assessed as change in LDL level at 10 to 20 mg/kg, po measured after 6 weeks; format: functional, organism-based
How it was run: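 At the end of treatment (six weeks HFD, four weeks db/db), mice euthanized with avertin 350 mg/kg. Blood taken by cardiac puncture into 3.8% sodium citrate. Plasma separated at 4000 rpm and stored at -80 °C. TG, TC, HDLc and LDLc measured on a bio-analyzer.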

Chain of D(3) dopamine receptor (Homo sapiens) (P35462 whole entry): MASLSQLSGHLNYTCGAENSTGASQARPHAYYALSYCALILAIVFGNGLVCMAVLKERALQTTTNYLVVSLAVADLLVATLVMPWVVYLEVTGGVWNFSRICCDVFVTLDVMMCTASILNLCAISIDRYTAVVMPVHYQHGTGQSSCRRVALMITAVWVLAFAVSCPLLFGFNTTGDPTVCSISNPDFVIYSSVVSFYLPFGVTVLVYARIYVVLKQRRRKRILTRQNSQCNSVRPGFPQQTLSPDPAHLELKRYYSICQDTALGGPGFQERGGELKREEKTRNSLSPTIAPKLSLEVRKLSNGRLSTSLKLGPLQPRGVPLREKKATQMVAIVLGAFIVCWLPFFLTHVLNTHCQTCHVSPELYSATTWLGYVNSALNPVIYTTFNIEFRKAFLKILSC

COc1ccc(-c2nc(N)nc3c2CCCC3C)cc1 (racemic)
inhibition [1]: inactive
inhibition [2]: inactive
half-life [3]: 1.1 h
Cmax [4]: 3333.3 ng/mL
fCmax [5]: 334.7 nM
Activity (Mus musculus [6]): 33%
Activity (Mus musculus [7]): 2.6 g
Activity (Mus musculus [8]): inactive
Activity (Mus musculus [9]): inactive
Activity (Mus musculus [10]): inactive
